This is a sample that favours compounds with a hit; in the whole collection about 3.7% have one here.
KCC2 mod = KCC2 (human) Cl- transport modulation | Q9H2X9 | 190,000 tested, 2.2% active | KCC2 cells, thallium flux FluoZin-2 fluorescence | B-score of Tl+ flux slope (higher = more flux/activation; lower = inhibition) at 10 µM;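 active means thallium flux slope and its plate-corrected score both differing from the plate sample mean at a set confidence after two filtering rounds, in either direction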;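 further: slope of fluorescence scaled to starting intensity during 10 to 20 s after thallium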
NPY1 pot ag = potentiators or agonists of human neuropeptide Y receptor Y1; activation, % at 3.6 µM; NPY-Y1 expressing cells, potentiator/agonist activation; P25929; 220,000 tested, 0.37% active; in the data active means activation above about 33%, passing the limit was not always enough;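 further: cells stimulated with NPY at EC10 then isoproterenol at EC100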
Target sequence (P25929 whole entry, looked up): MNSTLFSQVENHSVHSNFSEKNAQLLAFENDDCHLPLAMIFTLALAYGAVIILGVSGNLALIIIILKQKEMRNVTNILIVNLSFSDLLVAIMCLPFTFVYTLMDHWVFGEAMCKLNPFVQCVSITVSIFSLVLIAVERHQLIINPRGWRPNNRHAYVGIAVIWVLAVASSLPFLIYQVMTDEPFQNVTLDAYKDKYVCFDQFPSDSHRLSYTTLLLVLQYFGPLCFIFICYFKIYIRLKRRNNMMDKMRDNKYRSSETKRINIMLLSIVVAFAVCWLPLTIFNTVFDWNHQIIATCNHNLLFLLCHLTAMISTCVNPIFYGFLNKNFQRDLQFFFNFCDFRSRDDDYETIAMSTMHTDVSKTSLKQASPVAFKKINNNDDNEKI
NPY Y1 blocker = antagonists of human neuropeptide Y receptor Y1; P25929; HEK293-CNG Y1 cells, membrane potential fluorescence; NPY at EC95, then isoproterenol; inhibition, % at 3.6 µM; 200,000 tested, 1% active;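 active means inhibition above the campaign mean inhibition of all tested compounds plus 3 SD, cut at about 20% in these data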
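Material: HEK293 Y1/CNG channel cell line; also added: NPY (25 nM), isoproterenol (1 µM), Ro 20-1724 (25 µM); doses: one concentration, 3.6 µM, in 0.4% DMSO; schedule: compound incubation 1 h at room temperature, readout 45 min post-stimulation; technique: membrane potential fluorescence; measure: fluorescence ratio normalized to % inhibition between controls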
NPY-Y2 PAM-ag = human NPY-Y2 potentiation or agonism, primary screen; P49146; cells expressing NPY-Y2, potentiator/agonist read-out; activation, % at 3.6 µM; 220,000 tested, 0.45% active; in the data active means activation above about 27%;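 further: cells stimulated with NPY near EC25 plus isoproterenol at EC100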
Furin inhibitor = human furin inhibition. P09958. purified furin, fluorogenic substrate cleavage. AID 463115. 220,000 tested, 0.061% active. inhibition, % at 20 µM or 30 µM; in the data active means inhibition above about 25%
NPY-Y2 antag = blocks the human neuropeptide Y Y2 receptor. P49146. NPY-Y2 expressing cells, antagonist mode. inhibition, % at 2.7 µM. 140,000 tested, 0.99% active; in the data active means inhibition above about 17%
Each line names hits and unclear results; the compound was inactive in the other large screens.

O=C(NC1CCCCCCC1)C1c2ccccc2C(=O)N1Cc1cccs1 (configuration not stated)	NPY Y1 blocker 33, NPY-Y2 antag 31
CCOC(=O)c1c(-c2ccccc2)oc2ccc(O)c(CN3CCCC3)c12	NPY Y1 blocker 39, NPY-Y2 antag 23
O=C1CC(N2CCC(O)(c3ccc(Cl)cc3)CC2)C(=O)N1Cc1ccc(N2CCCC2=O)cc1 (configuration not stated)	none
c1ccc2c(c1)COC(CNC1CCCCC1)OC2	none (no result: NPY-Y2 antag)
C/C(=C\C(=O)c1ccc(Br)cc1)NCc1ccc2c(c1)OCO2	NPY Y1 blocker 21
O=C(Nc1cccc(Cl)c1)c1cc(N=Nc2ccc([N+](=O)[O-])cc2Cl)ccc1O	KCC2 mod 11 (no result: NPY Y1 blocker, NPY-Y2 antag)
COCCCNC(=O)c1c(N)n(/N=C/c2cccs2)c2nc3ccccc3nc12	NPY-Y2 antag 19
COc1cccc(-n2nnc3c(=O)n(Cc4ccccc4Cl)cnc32)c1	Furin inhibitor 28.0
COc1ccc(CCN2C(=O)CC(NNc3ccc([N+](=O)[O-])cc3)C2=O)cc1OC (configuration not stated)	none (no result: NPY-Y2 antag)
COc1cccc2cc(-c3nc(-c4cccs4)cs3)c(=O)oc12	none (no result: KCC2 mod)
COc1cccc(-n2nnc3c(=O)n(Cc4ccc(Cl)cc4)cnc32)c1	none (no result: KCC2 mod)
CC(C)c1ccc(OCc2ccc(C(=O)NN3CCN(C)CC3)o2)cc1	none (no result: NPY-Y2 antag)
CCOC(=O)CSc1nc2c(sc(=S)n2-c2ccccc2OC)c(=O)n1Cc1ccco1	NPY Y1 blocker 34, NPY-Y2 antag 27
CC(NC(=O)Cn1ncc(Cl)c(Cl)c1=O)C12CC3CC(CC(C3)C1)C2 (configuration not stated)	NPY1 pot ag 82, NPY-Y2 PAM-ag 72
CC(C)n1c2ccccc2c2cc([N+](=O)[O-])ccc21	none
CC(C)(C)c1nn(-c2ccccc2)c2[nH]c(=O)c(CNc3ccc4c(c3)OCCO4)cc12	NPY1 pot ag 54.1, NPY-Y2 PAM-ag 38.6
COc1ccccc1C(=O)OCCNC(=O)Cn1cnc2c1c(=O)n(C)c(=O)n2C	none (no result: NPY-Y2 antag)
COc1cc(C2Nn3c(nnc3-c3ccccc3OC)S2)ccc1O (configuration not stated)	none
CC1(C)CC(=O)C(/C=N/n2cnc3ccccc3c2=O)=C(O)C1	Furin inhibitor 78.7
Cn1ccnc1C1CCCCN1Cc1nc(Cc2ccccc2F)no1 (configuration not stated)	none (no result: KCC2 mod, NPY-Y2 antag)
COc1ccccc1OCC(O)CNCc1ccc2c(c1)OCO2 (configuration not stated)	NPY1 pot ag 79, NPY-Y2 PAM-ag 48 (no result: NPY Y1 blocker, NPY-Y2 antag)
Cc1nc(NCCc2ccc(S(N)(=O)=O)cc2)c2c(C)c(C)sc2n1	KCC2 mod 20.9
Cc1ccc(N2CC(C(=O)Nc3c(C)n(C)n(-c4ccccc4)c3=O)CC2=O)cc1 (configuration not stated)	none (no result: NPY-Y2 antag)
O=C(Nc1ccccc1)c1ccc[nH]1	none
O=C(Nc1cccc(Cl)c1)OCc1cn(-c2ccccc2)nn1	NPY Y1 blocker 21 (no result: NPY-Y2 antag)
O=C(Cc1coc(-c2ccc(F)cc2)n1)NCc1ccccc1	KCC2 mod -2.6
COC(=O)NC1CCC(NC(=O)OC)CC1 (configuration not stated)	none
O=S(=O)(Cc1cc(Oc2ccccc2)nc(-c2ccccc2)n1)c1ccccc1	NPY Y1 blocker 22, NPY-Y2 antag 21
CCOCCCNC(=O)c1ccc(Cn2c(=O)[nH]c3ccsc3c2=O)cc1	none (no result: NPY-Y2 antag)
O=C(Nc1ccccc1-c1ccccc1)c1ccc(Cl)c([N+](=O)[O-])c1	NPY1 pot ag 71, NPY-Y2 PAM-ag 29
Cc1cccc(Nc2nc(N)nc(-c3oc4ccccc4c3C)n2)c1	none (no result: NPY Y1 blocker, NPY-Y2 antag)
CSc1nnc(-c2cc3c(s2)-c2ccccc2CC3)o1	none
NC1=NS(=O)(=O)NC1c1ccc(F)cc1 (configuration not stated)	none (no result: NPY-Y2 antag)
CC(=O)c1ccccc1OC(=O)CCN1C(=O)c2ccccc2C1=O	none (no result: NPY-Y2 antag)
COC(=O)c1ccc2c(=O)n(CCCCCC(=O)NCc3ccccc3)c(=O)[nH]c2c1	none
O=C(CSc1nc2ccccc2n1CCc1ccccc1)c1ccc(O)c(O)c1	KCC2 mod 7.84 (no result: NPY-Y2 antag)
c1ccc(CCCNc2ncnc3nc[nH]c23)cc1	none
CCOCCCNC(=O)C(c1ccc(Cl)cc1)N1CCC2(CC1)OCCO2 (configuration not stated)	NPY1 pot ag 32, NPY-Y2 PAM-ag 36 (no result: KCC2 mod)
COc1ccccc1-c1noc(-c2ccccc2C(=O)Nc2ccccc2)n1	NPY Y1 blocker 23, NPY-Y2 antag 24 (no result: KCC2 mod)
Cc1nn(C)c(Oc2cccc(Cl)c2)c1C(=O)Nc1ccc(F)cc1	none (no result: KCC2 mod)
COc1ccccc1Nc1ncc(-c2cccs2)s1	KCC2 mod 3.1
COc1ccc(N=C2SC(C(N)=O)CC(=O)N2CCc2ccc(OC)c(OC)c2)cc1 (configuration not stated)	none
OC1C2CN3CCN(C2)CC1(Cc1ccccc1)C3 (configuration not stated)	Furin inhibitor 30.0
Cc1ccsc1CNC1C2CC3CC(C2)CC1C3 (configuration not stated)	none (no result: NPY-Y2 antag)
O=C(Nc1cccc(S(=O)(=O)NC2=NCCCCC2)c1)c1cc(-c2ccc(Cl)cc2)nc2ccccc12	none
COC(=O)C1=C(Nc2ccc(C)cc2)C=C(C)C(C(=O)OC)C1c1ccc(OC)cc1 (configuration not stated)	NPY Y1 blocker 29.5, NPY-Y2 antag 23.1
CCc1ccc(Nc2nc3ccccc3c(=O)s2)cc1	KCC2 mod 7.5
Cc1ccc(SCCCCN2C(=O)NC(C)(C)C2=O)cc1	Furin inhibitor 33
O=C(NNC(=S)Nc1cccc2ccccc12)c1cccc(Br)c1	KCC2 mod 13.8
CCC(c1nnnn1CCOC)N(Cc1ccc(C)cc1)Cc1cc2cc(OC)ccc2[nH]c1=O (configuration not stated)	KCC2 mod -3.1
COc1ccc(CN(C(=O)c2nsc(Cl)c2Cl)C(C(=O)NC2CCCC2)c2ccc(C)cc2)cc1 (configuration not stated)	NPY Y1 blocker 43.9, NPY-Y2 antag 22.8
Cc1ccc(S(=O)(=O)c2ccc(Oc3cccc(C)c3)cc2)cc1	none (no result: KCC2 mod)
COc1ccc2c(c1)c(=O)c(Br)c(C)n2Cc1ccccc1	NPY-Y2 antag 25

High-throughput results as filed in PubChem.
